Active and inactive are the calls of the source. The calls are words filed in the database; no cut-off is given here.
Key:
[1] = Stability of the compound in pH 6.8 phosphate buffer at 5 uM by HPLC method; format: physicochemical; conditions: pH 6.8, 5 µM
Procedure, shortened: (§1)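 Compound dissolved at 5 µM in phosphate buffer (pH 1.2, 6.8 or 7.4), held at 37 °C for 24 h. Aliquots taken at intervals and analysed by HPLC. t1/2 = 0.693/k from linear regression of pseudo-first-order kinetics.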

[2] = Oral bioavailability in Wistar rat at 50 mg/kg administered as single dose by UPLC-MS/MS method; format: ADME, organism-based; conditions: in vivo
Procedure, shortened: (§2)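 Wistar rats, six per group, single oral dose equivalent to 50 mg/kg gemcitabine; separate group given gemcitabine iv at 7.5 mg/kg. Oral sampling at 5, 10, 15, 30 min and 1, 2, 4, 6, 8, 12, 24 h; iv at 15, 30 min and 2, 4, 8, 12, 24 h. Blood into THU-pretreated heparinized tubes, centrifuged 3000 × g 15 min, plasma at -80 °C. Prodrug and gemcitabine quantified by UPLC-MS/MS. F = AUCpo×Div/AUCiv/Dpo×100%.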

[3] = Half life in rat hepatic homogenates at 5 uM by HPLC method; format: ADME, tissue-based, Liver
Procedure, shortened: (§3)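 Compound at 5 µM final in rat plasma, 20% rat hepatic homogenate or 20% rat intestinal homogenate at 37 °C for 24 h. Homogenates made by homogenizing 0.3 g saline-washed tissue in 1 mL saline, spun 13,000 rpm 4 °C 5 min. Sampled at intervals, analysed by HPLC. t1/2 = 0.693/k.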

[4] = Half life in rat plasma at 5 uM by HPLC method; format: ADME, cell-free; procedure, shortened: as §3
[5] = molecular target: T1, Organic cation/carnitine transporter 2 (Homo sapiens, UniProt O76082); assay: Ratio of drug transport assessed as OCTN2 transporter mediated drug uptake in human Caco2 cells at 1 to 800 uM in presence of Na+ to drug transport assessed as OCTN2 transporter mediated drug uptake in human Caco2 cells at 1 to 800 uM in presence of N-methyl-D-glucamine; format: ADME, cell-based; conditions: caco-2, 800 µM
T1 sequence (O76082 whole entry): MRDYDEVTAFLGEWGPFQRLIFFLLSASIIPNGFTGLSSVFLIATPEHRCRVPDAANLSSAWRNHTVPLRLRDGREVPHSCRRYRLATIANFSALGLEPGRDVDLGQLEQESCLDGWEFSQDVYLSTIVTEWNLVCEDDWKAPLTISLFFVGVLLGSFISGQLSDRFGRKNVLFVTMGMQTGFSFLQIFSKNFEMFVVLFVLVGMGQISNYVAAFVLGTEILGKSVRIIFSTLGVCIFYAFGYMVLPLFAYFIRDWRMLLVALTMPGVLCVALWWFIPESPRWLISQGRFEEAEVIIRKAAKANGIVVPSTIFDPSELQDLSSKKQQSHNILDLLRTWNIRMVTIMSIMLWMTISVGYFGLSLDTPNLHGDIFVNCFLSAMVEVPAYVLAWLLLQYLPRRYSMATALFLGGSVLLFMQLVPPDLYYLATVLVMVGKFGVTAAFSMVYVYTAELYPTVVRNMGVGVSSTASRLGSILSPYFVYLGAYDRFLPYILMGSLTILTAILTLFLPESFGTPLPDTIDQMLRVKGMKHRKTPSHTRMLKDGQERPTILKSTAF

[6] = molecular target: T2, Organic cation/carnitine transporter 2 (Rattus norvegicus, UniProt O70594); assay: Ratio of drug transport assessed as OCTN2 transporter mediated effective permeability in rat duodenum at 76 uM in absence of L-carnitine to drug transport assessed as OCTN2 transporter mediated effective permeability in rat duodenum at 76 uM in presence of L-carnitine; format: ADME
T2 sequence (O70594 whole entry): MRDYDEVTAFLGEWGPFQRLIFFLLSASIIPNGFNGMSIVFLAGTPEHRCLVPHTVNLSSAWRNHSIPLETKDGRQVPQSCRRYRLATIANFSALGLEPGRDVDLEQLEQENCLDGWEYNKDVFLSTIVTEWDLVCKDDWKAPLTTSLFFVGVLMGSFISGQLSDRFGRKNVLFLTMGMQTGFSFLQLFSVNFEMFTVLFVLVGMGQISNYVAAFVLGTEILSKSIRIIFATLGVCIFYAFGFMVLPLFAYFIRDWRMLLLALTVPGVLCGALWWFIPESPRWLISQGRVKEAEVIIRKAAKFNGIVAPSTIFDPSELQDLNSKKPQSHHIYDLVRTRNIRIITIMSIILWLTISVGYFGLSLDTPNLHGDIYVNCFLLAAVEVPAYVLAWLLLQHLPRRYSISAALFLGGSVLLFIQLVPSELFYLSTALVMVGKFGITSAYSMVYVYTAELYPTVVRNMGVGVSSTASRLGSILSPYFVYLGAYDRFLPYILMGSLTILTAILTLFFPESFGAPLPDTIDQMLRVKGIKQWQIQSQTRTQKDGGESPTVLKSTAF

[7] = Drug level in Wistar rat portal blood at 50 mg/kg administered as single dose at 2 hrs by UPLC-MS/MS method; format: ADME, organism-based; conditions: read-out: Drug uptake
Procedure, shortened: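 Rats given single oral dose equivalent to 50 mg/kg gemcitabine. Portal vein and systemic plasma sampled at 2 h. Prodrug and gemcitabine measured by UPLC-MS/MS.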

OCTN2 = assay: Ratio of drug transport in OCTN2 (unknown origin) expressing HEK293 cells assessed as transporter-mediated drug uptake at 25 uM to drug uptake in HEK293 cells at 25 uM; format: ADME, cell-based; conditions: human, HEK293 cells expressing OCTN2, against HEK293 cells
Procedure, shortened: (§4)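 OCTN2-transfected HEK293 cells and mock HEK293 cells incubated with 25 µM compound at 37 °C for 15 min, then cellular uptake measured; n = 2.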

[8] = molecular target: T2, Organic cation/carnitine transporter 2; assay: Ratio of drug transport assessed as OCTN2 transporter mediated effective permeability in rat jejunum at 76 uM in absence of L-carnitine to drug transport assessed as OCTN2 transporter mediated effective permeability in rat jejunum at 76 uM in presence of L-carnitine; format: ADME
[9] = Oral bioavailability in Wistar rat at 50 mg/kg administered as single dose in presence of L-carnitine by UPLC-MS/MS method; format: ADME, organism-based; conditions: in vivo, with L-carnitine
Procedure, shortened: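 Rats dosed orally with prodrug at a gemcitabine-equivalent dose of 50 mg/kg, co-administered with 40 mM L-carnitine. Serial blood at 5 min–24 h into THU-pretreated heparinized tubes. Plasma measured by UPLC-MS/MS. Absolute bioavailability calculated against iv gemcitabine at 7.5 mg/kg.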

Rattus norvegicus [10] = assay: AUC (0 to 24 hrs) in Wistar rat at 50 mg/kg, po administered as single dose by UPLC-MS/MS method; format: ADME, organism-based; design: dose 50 mg/kg, time < 24 hr, route oral; conditions: in vivo; procedure, shortened: as §2
[11] = Terminal half-life in Wistar rat at 50 mg/kg, po administered as single dose by UPLC-MS/MS method; format: ADME, organism-based; conditions: in vivo, read-out: beta t1/2 (converted); procedure, shortened: as §2
[12] = Tmax in Wistar rat at 50 mg/kg, po administered as single dose by UPLC-MS/MS method; format: ADME, organism-based; conditions: in vivo; procedure, shortened: as §2
[13] = Half life in pH 1.2 phosphate buffer at 5 uM by HPLC method; format: physicochemical; procedure, shortened: as §1
[14] = molecular target: T1, Organic cation/carnitine transporter 2; assay: Drug transport assessed as Vmax for OCTN2 transporter mediated drug uptake in human Caco2 cells after 10 mins by Eadie-Hofstee plot method; format: ADME, cell-based; conditions: caco-2, 10 min
BXPC-3 [15] = assay: Cytotoxicity against human BxPC3 cells assessed as decrease in cell viability after 48 hrs by MTT assay; format: functional, cell-based
Procedure, shortened: (§5)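 BxPC-3 and Caco-2 cells exposed to compounds for 48 h. Viability read by MTT assay kit. IC50 calculated from dose-response.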

[16] = Half life in pH 7.4 phosphate buffer at 5 uM by HPLC method; format: physicochemical; procedure, shortened: as §1
[17] = molecular target: T1, Organic cation/carnitine transporter 2; assay: Ratio of drug transport assessed as OCTN2 transporter mediated drug uptake in human Caco2 cells at 100 uM in absence of L-carnitine to drug transport assessed as OCTN2 transporter mediated drug uptake in human Caco2 cells at 100 uM in presence of L-carnitine; format: ADME, cell-based; conditions: caco-2, 100 µM
[18] = molecular target: T1, Organic cation/carnitine transporter 2; assay: Ratio of drug transport assessed as OCTN2 transporter mediated cell permeability in human Caco2 cells at 25 uM in absence of L-carnitine to drug transport assessed as OCTN2 transporter mediated cell permeability in human Caco2 cells at 25 uM in presence of L-carnitine; format: ADME, cell-based; conditions: caco-2, 25 µM
Procedure, shortened: (§6)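 Caco-2 cells seeded at 1.0×10^5 cells/well on 0.4 µm polycarbonate inserts, cultured 21 days in MEM; monolayers with TEER over 250 Ω·cm² used. Compound at 25 µM final in HBSS, added apically, with or without 100 µM L-carnitine, 37 °C. Basolateral samples taken at 15, 30, 45, 60, 90, 120 min. Analysed by UPLC-MS/MS to give Papp. Triplicate runs.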

[19] = Half life in rat intestinal homogenates at 5 uM by HPLC method; format: ADME, tissue-based, Intestine; procedure, shortened: as §3
[20] = molecular target: T1, Organic cation/carnitine transporter 2; assay: Drug transport assessed as OCTN2 transporter mediated cell permeability in human Caco2 cells across apical to basolateral side at 25 uM after 15 to 120 mins by UPLC-MS/MS method relative to gemcitabine; format: ADME, cell-based; conditions: caco-2, 25 µM; procedure, shortened: as §6
[21] = Tmax in Wistar rat at 7.5 mg/kg, iv administered as single dose by UPLC-MS/MS method; format: ADME, organism-based; conditions: in vivo; procedure, shortened: as §2
BXPC-3 [22] = assay: Cytotoxicity against human BxPC3 cells assessed as decrease in cell viability at 0.1 to 200 uM after 48 hrs by MTT assay; format: functional, cell-based; procedure, shortened: as §5
[23] = Cmax in Wistar rat at 50 mg/kg, po administered as single dose by UPLC-MS/MS method; format: ADME, organism-based; design: dose 50 mg/kg, route oral; conditions: in vivo; procedure, shortened: as §2
Rattus norvegicus [24] = assay: AUC (0 to 24 hrs) in Wistar rat at 7.5 mg/kg, iv administered as single dose by UPLC-MS/MS method; format: ADME, organism-based; design: dose 7.5 mg/kg, time < 24 hr, route intravenous; conditions: in vivo; procedure, shortened: as §2
[25] = Drug uptake in HEK293 cells at 25 uM after 15 mins by UPLC-MS/MS method; format: ADME, cell-based; conditions: human, hek293, 0.25 h; procedure, shortened: as §4
[26] = Cmax in Wistar rat at 7.5 mg/kg, iv administered as single dose by UPLC-MS/MS method; format: ADME, organism-based; design: dose 7.5 mg/kg, route intravenous; conditions: in vivo; procedure, shortened: as §2
[27] = Terminal half-life in Wistar rat at 7.5 mg/kg, iv administered as single dose by UPLC-MS/MS method; format: ADME, organism-based; conditions: in vivo, read-out: beta t1/2 (converted); procedure, shortened: as §2
[28] = Half life in pH 6.8 phosphate buffer at 5 uM by HPLC method; format: physicochemical; procedure, shortened: as §1

SMILES	bioavailability [2] [%]	half-life at 5 µM [3] [h]	half-life at 5 µM [4] [h]	concentration at 2 h [7] [ng/mL]	AUC (Rattus norvegicus [10]) [ng·h/mL]	half-life [11] [h]	Tmax [12] [h]	half-life at 5 µM [13] [h]	Vmax [14] [nmol/mg]	half-life at 5 µM [16] [h]	Ratio [17]	Ratio [18]	half-life at 5 µM [19] [h]	fold change (FC) [20]	Activity (BXPC-3 [15])	also measured
C[N+](C)(C)CC(CC(=O)[O-])OC(=O)CCC(=O)Nc1ccn([C@@H]2O[C@H](CO)[C@@H](O)C2(F)F)c(=O)n1 (some centres not stated)	12	15.5	3.7	2460	14900	6.2	1	5.5	0.2013	28.4	2.2 to 3.7	1.6 to 3.6	50.9	5 to 15	Dose-dependent effect	Stability [1]: Stable; Ratio [5]: 2 to 10; Ratio [6]: 25; uptake ratio at 25 µM (OCTN2): 3 to 8; Ratio [8]: 25; bioavailability [9]: 6%
C[N+](C)(C)CC(CC(=O)[O-])OC(=O)CCCCCCCCC(=O)Nc1ccn([C@@H]2O[C@H](CO)[C@@H](O)C2(F)F)c(=O)n1 (some centres not stated)					15900	5.4	1.8		0.3884		2.2 to 3.7	1.6 to 3.6			Dose-dependent effect	
C[N+](C)(C)CC(CC(=O)[O-])OC(=O)CCCCCCC(=O)Nc1ccn([C@@H]2O[C@H](CO)[C@@H](O)C2(F)F)c(=O)n1 (some centres not stated)					11100	2.3	1.2		0.4344		2.2 to 3.7	1.6 to 3.6		5 to 15	Dose-dependent effect	

More lines, main results first:

bioavailability [2] [%]	half-life at 5 µM [3] [h]	half-life at 5 µM [4] [h]	concentration at 2 h [7] [ng/mL]	AUC (Rattus norvegicus [10]) [ng·h/mL]	half-life [11] [h]	Tmax [12] [h]	half-life at 5 µM [13] [h]	Vmax [14] [nmol/mg]	half-life at 5 µM [16] [h]	Ratio [17]	Ratio [18]	half-life at 5 µM [19] [h]	fold change (FC) [20]	SMILES	Activity (BXPC-3 [15])	also measured
3.2			199	5620	2.3	1.7								Nc1ccn([C@@H]2O[C@H](CO)[C@@H](O)C2(F)F)c(=O)n1 [GEMCITABINE]		Tmax [21]: 0.5 h; Activity (BXPC-3 [22]): Active; Cmax [23]: 1320 ng/mL; AUC (Rattus norvegicus [24]): 26700 ng·h/mL; Drug uptake [25]: Not Active; Cmax [26]: 7100 ng/mL; half-life [27]: 4.4 h
	32.7	1.7		9030	4.3	1.9	1		10.3			116		CCCC(=O)Nc1ccn([C@@H]2O[C@H](CO)[C@@H](O)C2(F)F)c(=O)n1		half-life at 5 µM [28]: 45.9 h
